In ChEMBL document CHEMBL1909624, “BRN-103, a novel nicotinamide derivative, inhibits VEGF-induced angiogenesis and proliferation in human umbilical vein endothelial cells” (2011):
Calls of active or inactive are those of the source. The calls are words filed in the database; no cut-off is given here.

Experiments:
[1] = system: HUVEC; experiment: Antiangiogenic activity in HUVEC assessed as decrease in VEGF-induced cell migration at 50 uM after 24 hrs by transwell migration assay; type: functional, cell-based; settings: Homo sapiens
[2] = system: HUVEC; experiment: Cytotoxicity against human HUVEC; type: functional
[3] = biological target: T1, Nitric oxide synthase 3 (Homo sapiens) (UniProt P29474); experiment: Inhibition of eNOS phosphorylation at […] in VEGF-stimulated HUVEC at 1 uM preincubated for 1 hr before VEGF induction measured after 1 hr by Western blot analysis
T1 sequence (whole entry): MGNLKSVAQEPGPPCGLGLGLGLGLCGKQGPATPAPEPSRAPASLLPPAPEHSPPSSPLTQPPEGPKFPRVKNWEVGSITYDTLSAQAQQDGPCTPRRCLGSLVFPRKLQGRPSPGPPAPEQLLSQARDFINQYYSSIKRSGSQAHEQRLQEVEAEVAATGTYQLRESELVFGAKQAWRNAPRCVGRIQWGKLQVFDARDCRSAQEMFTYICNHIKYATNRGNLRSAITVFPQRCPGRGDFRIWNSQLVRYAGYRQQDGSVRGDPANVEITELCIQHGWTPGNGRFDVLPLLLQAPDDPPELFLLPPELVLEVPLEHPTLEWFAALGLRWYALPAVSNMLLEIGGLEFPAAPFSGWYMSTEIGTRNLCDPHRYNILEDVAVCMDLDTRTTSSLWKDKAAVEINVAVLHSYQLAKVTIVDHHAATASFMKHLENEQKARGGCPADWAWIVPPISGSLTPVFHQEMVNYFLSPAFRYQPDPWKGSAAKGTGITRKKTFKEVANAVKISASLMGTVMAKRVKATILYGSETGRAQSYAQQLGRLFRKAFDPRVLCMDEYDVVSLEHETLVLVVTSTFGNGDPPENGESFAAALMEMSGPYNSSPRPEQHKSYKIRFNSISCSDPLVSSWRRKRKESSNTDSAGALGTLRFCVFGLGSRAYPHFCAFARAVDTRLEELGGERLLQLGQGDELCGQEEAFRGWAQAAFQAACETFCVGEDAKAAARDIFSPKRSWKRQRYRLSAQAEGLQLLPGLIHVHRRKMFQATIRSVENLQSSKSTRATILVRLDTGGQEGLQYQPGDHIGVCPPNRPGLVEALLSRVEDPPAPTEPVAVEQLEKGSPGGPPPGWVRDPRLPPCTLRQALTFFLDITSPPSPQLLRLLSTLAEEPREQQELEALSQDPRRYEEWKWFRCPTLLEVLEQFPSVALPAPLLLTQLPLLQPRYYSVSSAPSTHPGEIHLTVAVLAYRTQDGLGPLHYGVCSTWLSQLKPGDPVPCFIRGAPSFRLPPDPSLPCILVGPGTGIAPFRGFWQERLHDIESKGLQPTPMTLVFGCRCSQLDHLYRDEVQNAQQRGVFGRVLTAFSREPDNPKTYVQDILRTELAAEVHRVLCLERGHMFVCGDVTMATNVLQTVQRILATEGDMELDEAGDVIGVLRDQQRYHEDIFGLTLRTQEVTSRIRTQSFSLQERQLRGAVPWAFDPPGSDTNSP
Summary of the method: (§1)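 0.1% serum-starved HUVECs were pretreated with compound for 1 h, then given 10 ng/ml VEGF for 5 min (p-ERK), 30 min (p-AKT) or 1 h (p-eNOS). Lysates were Western-blotted with phospho-specific and total AKT, ERK and eNOS antibodies. Bands were quantified as the mean of three experiments with SD; ANOVA with Dunnett's test.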

[4] = system: HUVEC; experiment: Antiangiogenic activity in HUVEC assessed as inhibition of VEGF-induced cell proliferation at 1 uM by BrdU incorporation assay; type: functional, cell-based; settings: Homo sapiens
Summary of the method: (§2)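 DNA synthesis was measured by BrdU incorporation in 0.1% serum-starved HUVECs stimulated with VEGF, with or without compound. Incorporated BrdU was detected with an anti-BrdU monoclonal antibody using a commercial ELISA kit. Mean of three experiments with SD; ANOVA with Dunnett's post-hoc test.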

[5] = system: HUVEC; experiment: Inhibition of AKT phosphorylation at Ser-473 in VEGF-stimulated HUVEC at 1 uM preincubated for 1 hr before VEGF induction measured after 30 mins by Western blot analysis; type: cell-based; settings: Homo sapiens; summary of the method: as §1
[6] = system: HUVEC; experiment: Inhibition of ERK phosphorylation at Thr202/Tyr204 in VEGF-stimulated HUVEC at 1 uM preincubated for 1 hr before VEGF induction measured after 5 mins by Western blot analysis; type: cell-based; settings: Homo sapiens; summary of the method: as §1
[7] = system: HUVEC; experiment: Antiangiogenic activity in HUVEC assessed as decrease in VEGF-induced cell migration at 1 uM after 24 hrs by transwell migration assay; type: functional, cell-based; settings: Homo sapiens
Summary of the method: (§3)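 HUVECs were seeded in a Boyden chamber on a porous membrane, with test compound in 0.1% EBM in the upper chamber and 10 ng/ml VEGF in the lower. After 24 h, cells that had crossed the pores were counted. Mean of three independent experiments with SD; ANOVA with Dunnett's post-hoc test.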

[8] = system: HUVEC; experiment: Antiangiogenic activity in HUVEC assessed as decrease in VEGF-induced cell migration at 10 uM after 24 hrs by transwell migration assay; type: functional, cell-based; settings: Homo sapiens
[9] = system: HUVEC; experiment: Antiangiogenic activity in VEGF-stimulated HUVEC assessed as inhibition of capillary tube formation preincubated for 1 hr measured after 6 hrs by photographic analysis; type: functional, cell-based; settings: Homo sapiens
Summary of the method: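 HUVECs were pretreated with compound for 1 h, then seeded at 4–7 × 10⁴ cells on growth factor-reduced Matrigel in EBM with or without 10 ng/ml VEGF. After 6 h, tubes were photographed at ×100 and counted manually in low-power fields. Mean of three experiments with SD.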

[10] = system: HUVEC; experiment: Inhibition of AKT phosphorylation at Ser-473 in VEGF-stimulated HUVEC preincubated for 1 hr before VEGF induction measured after 30 mins by Western blot analysis; type: cell-based; settings: Homo sapiens; summary of the method: as §1
[11] = biological target: T1, Nitric oxide synthase 3 (Homo sapiens); experiment: Inhibition of eNOS phosphorylation at […] in VEGF-stimulated HUVEC preincubated for 1 hr before VEGF induction measured after 1 hr by Western blot analysis; summary of the method: as §1
[12] = system: HUVEC; experiment: Inhibition of ERK phosphorylation at Thr202/Tyr204 in VEGF-stimulated HUVEC preincubated for 1 hr before VEGF induction measured after 5 mins by Western blot analysis; type: cell-based; settings: Homo sapiens; summary of the method: as §1
[13] = biological target: Vascular endothelial growth factor receptor 2 (Homo sapiens) (UniProt P35968); experiment: Inhibition of VEGFR2 phosphorylation at tyr-1175 in VEGF-stimulated HUVEC preincubated for 1 hr before VEGF induction measured after 5 mins by Western blot analysis
Summary of the method: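 HUVECs were pretreated with compound for 1 h, stimulated with 10 ng/ml VEGF for 5 min, and lysed. Western blot used an anti-phospho-VEGFR2 antibody, with total VEGFR and β-actin as internal controls. Blot representative of three separate experiments.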

[14] = system: HUVEC; experiment: Antiangiogenic activity in HUVEC assessed as decrease in VEGF-induced cell migration after 24 hrs by transwell migration assay; type: functional, cell-based; settings: Homo sapiens; summary of the method: as §3
[15] = system: Aorta; experiment: Inhibition of VEGF-induced angiogenesis in C57BL/6 mouse aortic rings assessed as decrease in microvessel sprouting after 7 days; type: functional, tissue-based
[16] = system: HUVEC; experiment: Antiangiogenic activity in HUVEC assessed as inhibition of VEGF-induced cell proliferation by BrdU incorporation assay; type: functional, cell-based; settings: Homo sapiens; summary of the method: as §2
[17] = system: HUVEC; experiment: Antiangiogenic activity in HUVEC assessed as decrease in VEGF-induced cell migration after 24 hrs by wound healing assay; settings: Homo sapiens
[18] = system: HUVEC; experiment: Antiangiogenic activity in HUVEC assessed as decrease in VEGF-induced cell migration at 25 uM after 24 hrs by transwell migration assay; type: functional, cell-based; settings: Homo sapiens

Sequence of Vascular endothelial growth factor receptor 2 (Homo sapiens) (P35968 whole entry): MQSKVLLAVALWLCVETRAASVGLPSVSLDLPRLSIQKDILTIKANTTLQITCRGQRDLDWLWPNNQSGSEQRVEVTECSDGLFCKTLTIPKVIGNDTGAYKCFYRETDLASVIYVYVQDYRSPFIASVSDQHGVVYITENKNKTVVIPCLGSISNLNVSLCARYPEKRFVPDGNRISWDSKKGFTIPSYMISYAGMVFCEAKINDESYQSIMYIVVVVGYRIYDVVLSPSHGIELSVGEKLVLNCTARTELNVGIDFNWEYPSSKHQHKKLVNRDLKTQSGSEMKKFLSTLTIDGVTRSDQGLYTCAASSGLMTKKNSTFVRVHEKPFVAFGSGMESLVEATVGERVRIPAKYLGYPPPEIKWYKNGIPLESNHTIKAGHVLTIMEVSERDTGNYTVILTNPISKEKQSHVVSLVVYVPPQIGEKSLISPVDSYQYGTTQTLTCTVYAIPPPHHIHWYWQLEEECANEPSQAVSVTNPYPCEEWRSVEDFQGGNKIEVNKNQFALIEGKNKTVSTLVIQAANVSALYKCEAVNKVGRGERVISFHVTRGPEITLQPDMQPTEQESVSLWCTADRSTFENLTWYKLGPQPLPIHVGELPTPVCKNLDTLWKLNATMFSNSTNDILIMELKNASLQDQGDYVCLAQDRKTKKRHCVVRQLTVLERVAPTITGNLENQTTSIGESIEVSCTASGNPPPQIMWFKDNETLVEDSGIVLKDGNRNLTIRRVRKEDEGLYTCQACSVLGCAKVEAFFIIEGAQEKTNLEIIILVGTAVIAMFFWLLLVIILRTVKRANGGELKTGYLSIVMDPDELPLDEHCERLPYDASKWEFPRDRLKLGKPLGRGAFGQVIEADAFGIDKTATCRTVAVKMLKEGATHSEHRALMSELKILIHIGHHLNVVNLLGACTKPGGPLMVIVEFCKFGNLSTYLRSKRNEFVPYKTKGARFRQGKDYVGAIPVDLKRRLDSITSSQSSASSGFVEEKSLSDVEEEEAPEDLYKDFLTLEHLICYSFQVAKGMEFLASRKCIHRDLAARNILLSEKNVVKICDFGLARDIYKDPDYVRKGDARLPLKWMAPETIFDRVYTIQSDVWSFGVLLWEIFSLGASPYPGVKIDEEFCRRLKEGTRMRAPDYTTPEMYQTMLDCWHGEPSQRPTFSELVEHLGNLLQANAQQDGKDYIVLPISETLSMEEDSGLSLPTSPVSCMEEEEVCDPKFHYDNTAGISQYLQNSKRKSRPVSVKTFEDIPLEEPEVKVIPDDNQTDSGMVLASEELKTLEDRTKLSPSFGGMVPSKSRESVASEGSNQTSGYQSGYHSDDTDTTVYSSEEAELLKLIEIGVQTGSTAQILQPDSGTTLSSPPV

For `O=C(Nc1cccc(Cl)c1)c1cccnc1N1CCN(C(=O)c2cccc(F)c2)CC1`, the Activity [1] was “Active” and the IC90 [2] was > 50 µM.
`CCN(CC)CCNC(=O)c1c(C)[nH]c(/C=C2\C(=O)Nc3ccc(F)cc32)c1C` [SUNITINIB] was tested, and the inhibition [3] was “Active”, the inhibition [4] was “Active” and the inhibition [5] was “inactive”. The inhibition [6] was “Active”, the Activity [7] was “Active” and the IC90 [2] was 1 µM.
`O=C(Nc1cccc(Cl)c1)c1cccnc1NC1CCN(Cc2ccccc2)CC1` was tested, and the Activity [8] was “Active”, the inhibition [9] was “Dose-dependent effect” and the inhibition [10] was “Dose-dependent effect”. For the same molecule, the inhibition [11] was “Dose-dependent effect”, the inhibition [12] was “Dose-dependent effect” and the inhibition [13] was “Dose-dependent effect”. For the same molecule, the Activity [14] was “Dose-dependent effect”, the inhibition [15] was “Dose-dependent effect” and the IC90 [2] was 9.42 µM. For the same molecule, the inhibition [16] was “Dose-dependent effect” and the Activity [17] was “Dose-dependent effect”.
In the case of `COc1ccc(C(=O)N2CCN(c3ncccc3C(=O)Nc3cccc(Cl)c3)CC2)cc1`, the Activity [1] is reported as “Active” and the IC90 [2] is reported as > 50 µM.
`O=C(Nc1cccc(Cl)c1)c1cccnc1NC[C@@H]1CN(Cc2ccc(F)cc2)C(=O)CO1` was tested, and the Activity [1] was “Active” and the IC90 [2] was > 50 µM.
`O=C(Nc1cccc(Cl)c1)c1cccnc1NC1CCN(CO)CC1` was tested, and the Activity [18] was “Active” and the IC90 [2] was 29.2 µM.
